In brackets after ≈: the same amount, converted by molar mass. Several values for one entry are separate records, joined by “and”; a condition that tells them apart may be missing. Equal entries are not always repeated. Square brackets hold non-standard residues; d marks the D form. Peptide text beside a SMILES is read from it. 1Nal = N[C@@H](Cc1cccc2ccccc12)C(=O)O; 2Nal = N[C@@H](Cc1ccc2ccccc2c1)C(=O)O; hPhe = N[C@@H](CCc1ccccc1)C(=O)O
Columns and labels:
[1] = tested on: Pseudomonas aeruginosa; assay: Antibacterial activity against multi drug-resistant Pseudomonas aeruginosa after 24 hrs by microdilution serial twofold assay; type: functional
Outline: (§1)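 Mueller Hinton Broth cultures grown statically at 37 °C and diluted to 5 × 10⁵ CFU/mL. Twofold serial microdilution from 100 μg/mL peptide, final volume 200 μL, with peptide-free controls. MIC is the lowest concentration with no turbidity increase after overnight incubation at 37 °C. Means come from at least two independent experiments run in duplicate.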

[2] = tested on: Staphylococcus aureus; assay: Antibacterial activity against Staphylococcus aureus Cowan 1 NCTC 8530 after 3 hrs by microdilution serial twofold assay; type: functional; conditions: Cowan 1, 3 h, read-out: LD50 (the source's name)
Outline: (§2)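 Mueller Hinton Broth static cultures grown at 37 °C and diluted to 5 × 10⁵ CFU/mL. Peptides were tested by twofold serial microdilution starting from 100 μg/mL in a final volume of 200 μL, with peptide-free controls. After 3 h incubation, cultures were serially 10-fold diluted in PBS and plated on Mueller Hinton Agar. Counts were taken after 24 h at 37 °C. Value is the dose giving 50% bacterial lethality.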

[3] = tested on: Pseudomonas aeruginosa; assay: Antibacterial activity against Pseudomonas aeruginosa ATCC 15442 after 24 hrs by microdilution serial twofold assay; type: functional; conditions: ATCC 15442, 24 h
[4] = tested on: Staphylococcus aureus; assay: Antibacterial activity against multi drug-resistant Staphylococcus aureus after 24 hrs by microdilution serial twofold assay; type: functional; outline: as §1
[5] = tested on: Staphylococcus aureus; assay: Antibacterial activity against Staphylococcus aureus Cowan 1 NCTC 8530 after 24 hrs by microdilution serial twofold assay; type: functional; conditions: Cowan 1, 24 h
Outline: (§3)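 Bacteria grown in static culture at 37 °C in Mueller Hinton broth and diluted to 5 × 10⁵ CFU/mL. Peptides were tested by twofold serial microdilution starting from 100 μg/mL, with peptide-free control wells. The MIC was the lowest concentration with no rise in turbidity after overnight incubation at 37 °C. Values are means of at least two independent experiments run in duplicate.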

[6] = tested on: Escherichia coli; assay: Antibacterial activity against Escherichia coli HB101 after 24 hrs by microdilution serial twofold assay; type: functional; conditions: HB101, 24 h; outline: as §3
[7] = tested on: Candida albicans; assay: Antifungal activity against wild type Candida albicans by broth microdilution method; type: functional
Outline: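 Wild-strain yeast was tested in triplicate by broth microdilution following NCCLS recommendations. The MIC was the lowest peptide concentration with no increase in turbidity after overnight incubation at 37 °C.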

[8] = tested on: Stenotrophomonas maltophilia; assay: Antibacterial activity against Stenotrophomonas maltophilia FC after 24 hrs by microdilution serial twofold assay; type: functional; outline: as §3
[9] = Toxicity assessed as hemolytic activity in human red blood cells after 30 mins; type: cell-based, Erythrocyte; conditions: read-out: HD50
Outline: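 Serially diluted peptides were incubated with 10⁸ washed human RBC (100 µL) for 30 min at 37 °C with agitation. After centrifugation at 900g for 10 min, haemoglobin in the supernatant was read at 550 nm. Distilled water gave maximal lysis. HC₅₀ is the mean from at least two independent experiments run in triplicate.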

[10] = tested on: Bacillus subtilis; assay: Antibacterial activity against Bacillus subtilis ATCC 9466 after 24 hrs by microdilution serial twofold assay; type: functional; conditions: ATCC 9466, 24 h
[11] = tested on: Staphylococcus aureus; assay: Antibacterial activity against Staphylococcus aureus ATCC 6538P after 24 hrs by microdilution serial twofold assay; type: functional
[12] = tested on: Escherichia coli; assay: Antibacterial activity against Escherichia coli HB101 after 3 hrs by microdilution serial twofold assay; type: functional; conditions: HB101, 3 h, read-out: LD50 (the source's name); outline: as §2
[13] = tested on: Burkholderia cepacia; assay: Antibacterial activity against Burkholderia cepacia 6/06 after 24 hrs by microdilution serial twofold assay; type: functional; outline: as §3
[14] = tested on: Leishmania major; assay: Antileishmanial activity against Leishmania major MHOM/IL/67/JERICHO-2 assessed as protozoal viability after 24 hrs by dye exclusion method; type: functional
Outline: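 Promastigotes grown at 25 °C in supplemented medium 199 containing 20% heat-inactivated FCS, then resuspended at 5 × 10⁵ viable/mL with serially diluted peptides. After 24 h at 25 °C with agitation, viable cells were counted by haemocytometer using trypan blue exclusion. LC₅₀ is the 50% survival reduction versus an untreated culture, fitted by nonlinear regression. Run in triplicate.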

[15] = tested on: Leishmania major; assay: Antileishmanial activity against Leishmania major MHOM/IL/67/JERICHO-2 after 24 hrs by dye exclusion method; type: functional
Outline: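 Promastigotes were grown at 25 °C in medium 199 with 20% heat-inactivated FCS, penicillin/streptomycin, L-glutamine, HEPES, adenine, hemin and biotin. They were resuspended at 5 × 10⁵ viable cells/mL and exposed to serial peptide dilutions at 25 °C with agitation. Viability was counted by trypan blue exclusion in a haemocytometer.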

Row | Molecule | MIC [1] | LC50 [2] | MIC [3] | MIC [4] | MIC [5] | MIC [6] | MIC [7] | MIC [8] | HC50 at 0.5 h [9] | MIC [10] | MIC [11] | LC50 [12] | MIC [13] | LC50 [14] | MIC [15]
1 | CSCC[C@H](NC(=O)[C@@H](NC(=O)CNC(=O)[C@H](CC(C)C)NC(=O)[C@H](CCCCN)NC(=O)[C@H](CCCCN)NC(=O)[C@H](CC(C)C)NC(=O)[C@H](CCSC)NC(=O)[C@@H](NC(=O)[C@H](CCCCN)NC(=O)[C@H](Cc1cccc2ccccc12)NC(=O)[C@H](CC(C)C)NC(=O)[C@H](C)N)[C@@H](C)O)[C@@H](C)O)C(=O)N[C@@H](C)C(=O)N[C@@H](CC(C)C)C(N)=O (H-AL[1Nal]KTMLKKLGTMAL-NH2) | 11.2 µM (≈ 19.2 µg/mL) | 2.4 µM | 5.6 µM (≈ 9.61 µg/mL) | 22.5 µM (≈ 38.6 µg/mL) | 11.5 µM (≈ 19.7 µg/mL) | 2.8 µM (≈ 4.8 µg/mL) | 11.2 µM (≈ 19.2 µg/mL) | 22.5 µM (≈ 38.6 µg/mL) | 75 µM | 11.2 µM (≈ 19.2 µg/mL) | 2.8 µM (≈ 4.8 µg/mL) | 0.9 µM | 25 µM (≈ 42.9 µg/mL) |  | 
2 | CSCC[C@H](NC(=O)[C@@H](NC(=O)CNC(=O)[C@H](CC(C)C)NC(=O)[C@H](CCCCN)NC(=O)[C@H](CCCCN)NC(=O)[C@H](CC(C)C)NC(=O)[C@H](CCSC)NC(=O)[C@@H](NC(=O)[C@H](CCCCN)NC(=O)[C@H](Cc1ccc2ccccc2c1)NC(=O)[C@H](CC(C)C)NC(=O)[C@H](C)N)[C@@H](C)O)[C@@H](C)O)C(=O)N[C@@H](C)C(=O)N[C@@H](CC(C)C)C(N)=O (H-AL[2Nal]KTMLKKLGTMAL-NH2) | 11.2 µM (≈ 19.2 µg/mL) | 2.5 µM | 5.6 µM (≈ 9.61 µg/mL) | > 25 µM | 11.5 µM (≈ 19.7 µg/mL) | 2.8 µM (≈ 4.8 µg/mL) | 11.2 µM (≈ 19.2 µg/mL) | 25 µM (≈ 42.9 µg/mL) | > 100 µM | 5.6 µM (≈ 9.61 µg/mL) | 2.8 µM (≈ 4.8 µg/mL) | 0.9 µM | 25 µM (≈ 42.9 µg/mL) |  | 
3 | CSCC[C@H](NC(=O)[C@@H](NC(=O)CNC(=O)[C@H](CC(C)C)NC(=O)[C@H](CCCCN)NC(=O)[C@H](CCCCN)NC(=O)[C@H](CC(C)C)NC(=O)[C@H](CCSC)NC(=O)[C@@H](NC(=O)[C@H](CCCCN)NC(=O)[C@H](CCc1ccccc1)NC(=O)[C@H](CC(C)C)NC(=O)[C@H](C)N)[C@@H](C)O)[C@@H](C)O)C(=O)N[C@@H](C)C(=O)N[C@@H](CC(C)C)C(N)=O (H-AL[hPhe]KTMLKKLGTMAL-NH2) | 46 µM (≈ 77.2 µg/mL) | 9.3 µM | > 46 µM | > 46 µM | 46.8 µM (≈ 78.6 µg/mL) | 11.7 µM (≈ 19.6 µg/mL) | 5.8 µM (≈ 9.74 µg/mL) | 23 µM (≈ 38.6 µg/mL) | > 100 µM | 23 µM (≈ 38.6 µg/mL) | 5.8 µM (≈ 9.74 µg/mL) | 3 µM | 23 µM (≈ 38.6 µg/mL) |  | 
4 | CSCC[C@H](NC(=O)[C@@H](NC(=O)CNC(=O)[C@H](CC(C)C)NC(=O)[C@H](CCCCN)NC(=O)[C@H](CCCCN)NC(=O)[C@H](CC(C)C)NC(=O)[C@H](CCSC)NC(=O)[C@@H](NC(=O)[C@H](CCCCN)NC(=O)[C@H](Cc1cccc2ccccc12)NC(=O)[C@H](CC(C)C)NC(=O)[C@H](C)NC(=O)[C@@H](N)CCCCN)[C@@H](C)O)[C@@H](C)O)C(=O)N[C@@H](C)C(=O)N[C@@H](CC(C)C)C(N)=O (H-KAL[1Nal]KTMLKKLGTMAL-NH2) | 10.5 µM (≈ 19.4 µg/mL) | 0.8 µM | 2.6 µM (≈ 4.79 µg/mL) | 21 µM (≈ 38.7 µg/mL) | 5.1 µM (≈ 9.4 µg/mL) | 1.2 µM (≈ 2.21 µg/mL) | 10.5 µM (≈ 19.4 µg/mL) | 21 µM (≈ 38.7 µg/mL) | 80 µM | 5.2 µM (≈ 9.59 µg/mL) | 1.3 µM (≈ 2.4 µg/mL) | < 0.8 µM | 42 µM (≈ 77.4 µg/mL) |  | 
5 | H-ALFKTMLKKLGTMAL-NH2 | > 46 µM | 16.7 µM | > 46 µM | > 46 µM | > 47.1 µM | 23.5 µM | 5.8 µM | > 46 µM | > 100 µM | 23 µM | 23 µM | 4.5 µM | > 46 µM |  | 
6 | H-ALHKTMLKKLGTMAL-NH2 | > 45 µM | > 44.9 µM | > 45 µM | > 45 µM | > 44.9 µM | > 44.9 µM | > 45 µM | > 45 µM | > 100 µM | > 45 µM | > 45 µM | > 44.9 µM | > 45 µM |  | 
7 | H-ALLKTMLKKLGTMAL-NH2 | > 48 µM | 12 µM | > 48 µM | > 48 µM | > 47.9 µM | 23.9 µM | 12 µM | > 48 µM | > 100 µM | 24 µM | 24 µM | 6 µM | > 48 µM |  | 
8 | H-ALWKTMLKKLGT-NH2 |  | 54 µM |  |  | > 54 µM | > 54 µM |  |  | > 100 µM |  |  | 54 µM |  | 50 µg/mL and 27.1 µM | 100 µg/mL and 54.2 µM
9 | H-ALWKTMLKKLGTM-NH2 |  | 50.6 µM |  |  | > 50.6 µM | 50.6 µM |  |  | > 100 µM |  |  | 22.7 µM |  | 50 µg/mL and 25.3 µM | 100 µg/mL and 50.6 µM
10 | H-ALWKTMLKKLGTMA-NH2 |  | 28.3 µM |  |  | > 48.8 µM | 48.8 µM |  |  | > 100 µM |  |  | 20.5 µM |  | 50 µg/mL and 24.4 µM | 100 µg/mL and 48.8 µM
11 | H-ALYKTMLKKLGTMAL-NH2 | > 45 µM | > 46.7 µM | > 45 µM | > 45 µM | > 46.7 µM | > 46.7 µM | > 45 µM | > 45 µM | > 100 µM | > 45 µM | > 45 µM | > 46.7 µM | > 45 µM |  | 
12 | H-KALWKTMLKKLGTMAL-NH2 | 21 µM | 2.7 µM | 5.2 µM | > 42 µM | 20.8 µM | 2.6 µM | 10.1 µM | 21 µM | > 100 µM | 21 µM | 2.6 µM | < 0.8 µM | 42 µM |  | 
